High-throughput results: PubChem, The Scripps Research Institute Molecular Screening Center
An excerpt weighted towards active compounds, which were near 2.3% of everything screened.
V1aR counter: V1a receptor agonism, counter-screen for OXTR agonists; CHO-V1R cells, Fluo-8 calcium fluorescence, agonist mode; 0% DMSO, 100% 3 nM vasopressin; activation, % at 3 µM; 320,000 tested, 0.25% active;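 active = activation above the mean activation of all tested compounds plus 3 SD, per screening run, cut at about 20% in these data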;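 note: signal is peak over basal fluorescence ratio across a 100 second FLIPR read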
Target sequence (P37288 whole entry, looked up): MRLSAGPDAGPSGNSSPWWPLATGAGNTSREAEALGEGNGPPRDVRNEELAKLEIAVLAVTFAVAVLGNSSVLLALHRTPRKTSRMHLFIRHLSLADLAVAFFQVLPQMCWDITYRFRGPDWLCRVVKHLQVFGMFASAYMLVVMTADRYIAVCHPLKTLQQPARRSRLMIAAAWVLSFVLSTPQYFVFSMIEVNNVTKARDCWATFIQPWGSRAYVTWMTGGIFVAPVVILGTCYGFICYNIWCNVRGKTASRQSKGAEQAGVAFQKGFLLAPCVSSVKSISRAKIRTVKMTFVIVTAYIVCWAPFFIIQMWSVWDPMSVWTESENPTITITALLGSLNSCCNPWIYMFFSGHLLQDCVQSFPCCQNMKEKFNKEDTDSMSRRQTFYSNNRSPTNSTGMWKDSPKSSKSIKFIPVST
TAAR1 ag: agonists of human TAAR1; Q96RJ0; CHO RD-HGA16 TAAR1, Fluo-8 calcium fluorescence; vehicle wells 0%, saturating PEA agonist 100%; activation, % at 3 µM; 360,000 tested, 0.99% active;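 active = activation above the mean activation of all test compounds in the run plus 3 SD, cut at about 38% in these data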
Target sequence (Q96RJ0 whole entry, looked up): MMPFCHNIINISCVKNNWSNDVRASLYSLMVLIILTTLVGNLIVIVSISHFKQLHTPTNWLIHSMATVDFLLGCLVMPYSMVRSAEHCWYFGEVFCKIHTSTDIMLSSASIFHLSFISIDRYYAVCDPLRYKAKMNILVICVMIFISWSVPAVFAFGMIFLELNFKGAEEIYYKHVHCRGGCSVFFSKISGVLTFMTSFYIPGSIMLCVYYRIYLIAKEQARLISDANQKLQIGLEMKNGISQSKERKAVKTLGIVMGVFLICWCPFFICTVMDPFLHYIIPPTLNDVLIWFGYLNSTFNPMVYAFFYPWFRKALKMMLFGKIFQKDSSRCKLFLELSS
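Benchmarks: low control DMSO, high control PEA (EC100); System: CHO RD-HGA16 cells carrying human TAAR1 plus Gα16; Detection: Fluo-8 fluorescence, 5 s baseline then 140 s kinetic read; Schedule: 17-24 h plating, Fluo-8 75 min 37 °C, 30 min RT; Read-out basis: % activation from peak over basal fluorescence ratio, DMSO-to-PEA scaled.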
OXTR agonist: agonists of human oxytocin receptor. P30559. CHO-OTR cells, Fluo-8 calcium fluorescence; normalized: DMSO 0%, oxytocin 100%. activation, % at 3 µM. 320,000 tested, 0.32% active;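 active = activation above the mean of all tested compounds plus 3 SD, cutoff set per screening run, cut at about 20% in these data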;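 note: peak over basal fluorescence ratio from a 100 s FLIPR kinetic read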
TAAR1 antagonist: antagonists of human TAAR1 | Q96RJ0 | CHO RD-HGA16 TAAR1, Fluo-8 calcium fluorescence, antagonist | inhibition, % at 3 µM | 360,000 tested, 1.5% active | AID 624466;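 active = inhibition above a per-plate cutoff, the mean inhibition of test compounds on that plate plus 3 SD, cut at about 49% in these data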;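 note: 0% = DMSO plus EC80 beta-PEA response and 100% = DMSO alone without agonist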
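Material: CHO RD-HGA16 cells bearing hTAAR1; compound dosing: one-point dosing, 3 µM nominal final; schedule: dye loading 75 min at 37 °C, then 30 min room temperature; measured by: calcium fluorescence with Fluo-8; control set: vehicle and agonist controls; replication: n of 1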
OXTR potentiator: potentiates the human oxytocin receptor response; CHO-OTR cells, Fluo-8 calcium fluorescence, potentiator mode; 0% = oxytocin EC15, 100% = EC100; activation, % at 3 µM; P30559; 320,000 tested, 0.061% active;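 active = activation above that plate's cutoff, the mean activation of tested compounds plus 3 SD, cut at about 6.6% in these data, passing the limit was not always enough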;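 note: 100% uses oxytocin at 75 nM as the full agonist control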
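Dosing: Single dose, 3.0 µM nominal final compound concentration | Material: Human OTR in CHO cells | Technique: Kinetic Fluo-8 calcium fluorescence | Benchmarks: EC15 oxytocin alone as 0%, 75 nM oxytocin as 100% | Probe or stimulus: Oxytocin at about EC15, sub-maximal agonist stimulus | Incubation: Compound 6 min at room temperature before oxytocin, 100 s read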
TAAR1 nonsel count: nonselective antagonist in TAAR1 antagonist counter-screen; shares compounds with TAAR1 antagonist; counterscreen cell line, calcium fluorescence, antagonist mode; inhibition, % at 3 µM; 2,400 tested, 77% active; AID 651780; in the data active = inhibition above about 22%;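 note: CHO-Ga16 host cells stimulated with ATP at an EC80 level; 0% = agonist EC80 plus vehicle and 100% = vehicle without agonist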
TAAR1 ant conf: confirmation of human TAAR1 antagonists; TAAR1-expressing cells, fluorescence antagonist read-out; inhibition, % at 3 µM; 2,400 tested, 40% active; shares compounds with TAAR1 antagonist; in the data active = inhibition above about 49%;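 note: CHO-Ga16 host cells challenged with agonist PEA near its EC80; 0% = agonist at EC80 plus vehicle and 100% = vehicle with no agonist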
Ga16 ag counter: nonselective Ga16 agonist in TAAR1 antagonist counter-screen; shares compounds with TAAR1 antagonist; Ga16-expressing cells, calcium fluorescence, agonist counterscreen; activation, % at 3 µM; 2,400 tested, 18% active; in the data active = activation above about 12%;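 note: 0% = vehicle wells and 100% = saturating stimulus response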
TAAR1 ag counter: TAAR1 agonism, antagonist counter-screen; hTAAR1 cell line, fluorescence activation, agonist mode; 2,400 tested, 2% active; activation, % at 3 µM; shares compounds with TAAR1 antagonist; in the data active = activation above about 37%;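 note: CHO cells stably expressing TAAR1 with calcium dye readout; 0% = DMSO vehicle and 100% = full agonist response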
An asterisk follows results filed as active; . = no result given.

SMILES	V1aR counter	TAAR1 ag	OXTR agonist	TAAR1 antagonist	OXTR potentiator	TAAR1 nonsel count	TAAR1 ant conf	Ga16 ag counter	TAAR1 ag counter
O=C(Cn1c(C(F)(F)F)nc2ccccc21)OCC(=O)c1c[nH]c2ccccc12	2.9	13.4	4.4	41.1	-9.8	.	.	.	.
CCOc1ccc(OCC)c(NC(=O)Nc2ccc3c(c2)N(C)C(=O)CS3)c1	1.8	3.8	-2.1	56.1*	0.2	22.1*	27.6	5.2	-0.5
COc1ccccc1N1CCN(C(=O)c2cccc(S(=O)(=O)N3c4ccccc4CC3C)c2)CC1 (stereo unspecified)	.	11.4	.	74.8*	.	38.9*	49.9*	9.5	9.6
COc1ccc(-c2csc(C(O)c3ccc(OC)cc3)n2)cc1 (stereo unspecified)	.	27.0	.	29.1	.	.	.	.	.
COc1ccc(NC(=O)CNC(=O)c2nn(-c3ccc(OC)c(Cl)c3)c(=O)c3ccccc23)c(OC)c1	4.0	9.8	-0.9	61.0*	-10.5	24.1*	48.6*	5.8	6.8
Cc1ccccc1NC(=O)N(C)[C@H]1C[C@H]2c3[nH]c4c(-c5ccccc5)cccc4c3CCN2C(=O)[C@H]1[C@H](C)O	.	15.8	.	56.7*	.	29.0*	34.5	5.9	4.3
Cc1cccc(/C=N/NC(=O)c2ccccc2OCc2cccc(Br)c2)n1	4.9	8.8	1.8	64.1*	-11.3	22.3*	44.5	7.4	14.8
O=C(CC1CCCCC1)NCc1nc(-c2ccccc2)no1	-0.4	3.4	1.1	-18.6	-2.7	.	.	.	.
COc1cc2oc3ccc(C#Cc4ccc(N)cc4)cc3c(=O)c2cc1OC	-0.2	11.9	-1.3	56.0*	-15.6	25.2*	31.5	3.1	0.2
CC(=NOC(=O)c1ccc(I)cc1)c1nccs1	.	1.2	.	-0.4	.	.	.	.	.
COc1ccc(CNC(=O)CN(Cc2ccccc2)S(=O)(=O)c2ccc(Cl)cc2)cc1	1.9	15.7	0.3	62.7*	-11.8	41.5*	65.3*	11.7*	14.2
Cc1ccc(NS(=O)(=O)c2ccc(C)c(NC(=O)c3ccc(S(=O)(=O)N4CCCCCC4)cc3)c2)c(C)c1	.	3.6	.	-26.8	.	.	.	.	.
CC(C)(C)OC(=O)N(CCc1ccccc1)Cc1ccc(OCc2cccc(NC(=O)C3CCCC3)c2)cc1	.	3.9	.	7.9	.	.	.	.	.
CSc1c(N(C)C)c(=O)c1=S	.	0.9	.	-3.2	.	.	.	.	.
COc1ccc(-c2noc(N3CCC(C(=O)Nc4cc(OC)c(OC)c(OC)c4)CC3)n2)cc1	7.1	-1.4	3.9	-46.3	-7.8	.	.	.	.
CN1CCC(Oc2ccccc2Sc2ccc(C(F)(F)F)cc2)CC1	8.4	2.3	15.5	2.2	-7.1	.	.	.	.
COCCNC(=S)N(C)[C@H]1C[C@H]2c3[nH]c4c(-c5ccc6c(c5)OCO6)cccc4c3CCN2C(=O)[C@H]1[C@H](C)O	.	15.5	.	61.8*	.	29.4*	45.1	4.1	7.9
Cn1nc(-c2ccc3c(c2)OCCO3)c2ccccc2c1=O	9.1	4.9	10.4	10.4	-23.7	.	.	.	.
Nc1ncnc2c1ncn2[C@@H]1O[C@H](C(=O)NCCCN2CCCC2=O)[C@@H](O)[C@H]1O	.	1.4	.	-10.6	.	.	.	.	.
Cc1cc(C)c(S(=O)(=O)c2ccccc2C(C)C)c(=O)[nH]1	.	0.1	.	-36.2	.	.	.	.	.
Fc1cccc(NC(=S)NNc2c3ccccc3nc3ccccc23)c1	.	-0.3	.	52.7*	.	40.1*	47.6	3.2	0.5
CC(=O)c1ccc(NC(=O)CN(c2c(C)cccc2C)S(C)(=O)=O)cc1	.	2.6	.	1.3	.	.	.	.	.
Cn1nc(CC(=O)NC2CCCCCCCCCCC2)c2ccccc2c1=O	0.6	3.4	0.4	-3.3	-1.5	.	.	.	.
CN1CCOc2c1cnn(CCO)c2=O	.	1.0	.	3.7	.	.	.	.	.
CCC(C)(C)NC(=O)C(c1ccc(F)cc1)N(Cc1ccco1)C(=O)c1snc(C(N)=O)c1N (stereo unspecified)	2.0	1.6	-2.6	1.6	-12.1	.	.	.	.
SMILES	V1aR counter	TAAR1 ag	OXTR agonist	TAAR1 antagonist	OXTR potentiator	TAAR1 nonsel count	TAAR1 ant conf	Ga16 ag counter	TAAR1 ag counter
Cc1ccc(C)c(N2CCN(C(=O)c3ccc(CS(=O)(=O)c4ccccc4C)o3)CC2)c1	0.7	16.2	-1.5	64.1*	-13.1	36.6*	51.2*	7.2	6.5
Cc1ccc(C(=O)Nc2cccc(-c3ccc(N4CCOCC4)nn3)c2)cc1[N+](=O)[O-]	-1.4	12.7	-3.0	59.9*	3.0	21.4	45.0	8.1	5.2
COC(=O)[C@H](Cc1c[nH]c2ccccc12)NC(=O)CCCc1c[nH]c2ccccc12	18.0	18.3	6.6	45.5	-15.2	.	.	.	.
Clc1cccc(-c2nc(NCCN3CCOCC3)c3ccccc3n2)c1	3.5	17.1	4.7	63.8*	-19.8	32.2*	55.0*	15.6*	15.9
COc1ccccc1Nc1nnc(SCc2nnc(-c3cc(OC)c(OC)c(OC)c3)o2)s1	-1.9	10.1	-2.7	57.8*	-1.2	24.8*	33.8	8.2	6.8
CCN(CC)S(=O)(=O)c1cc(NC(=O)c2ccc3c(c2)NC(=O)C(C)S3)ccc1C (stereo unspecified)	9.7	16.0	6.6	73.4*	-10.9	41.3*	51.9*	12.7*	9.9
CC(C)C(=O)N1CCC1(C)C(=O)NCc1ccc(F)cc1Cl (stereo unspecified)	.	0.5	.	-6.8	.	.	.	.	.
COc1ccc(N(Cc2cc3ccccc3[nH]c2=O)S(=O)(=O)c2ccccc2)cc1	-0.2	3.4	-2.2	33.0	-22.4	.	.	.	.
Cc1cccc(N2CCN(C(=O)CCn3c(=O)[nH]c4ccsc4c3=O)CC2C)c1 (stereo unspecified)	4.0	12.5	4.1	60.1*	-14.5	23.3*	44.7	7.7	7.9
Cn1cnnc1SCC(=O)Nc1ccc(OCc2ccccc2)cc1	0.8	4.9	1.6	-15.1	-20.2	.	.	.	.
COC(=O)[C@H](CCSC)NC(=O)NCc1cccs1	-0.2	12.4	0.2	107.2*	-2.0	-5.2	0.5	-0.1	-1.7
COc1ccc([C@H]2CC(=O)C=C(c3ccc(CNC(=O)OC(C)(C)C)cc3)C2)cc1	6.7	19.0	9.2	83.2*	-10.7	47.0*	67.9*	11.7*	7.8
CCOc1cc(/C=N/NC(=O)c2cc(-c3cccc(OC)c3)nc3ccccc23)ccc1O	0.6	8.0	-2.4	75.9*	-18.4	13.6	46.2	8.3	7.6
CCOC(=O)c1[nH]cnc1C(=O)Nc1cccc(OC)c1	0.9	0.6	-0.7	-8.6	-16.6	.	.	.	.
CC(C)CC(=O)Nc1nnc(-c2ccco2)s1	-0.3	6.8	-1.7	-10.3	2.4	.	.	.	.
